Measured values published in PMC5529739 (CPT: Pharmacometrics & Systems Pharmacology, 2017).

Legend:
[1] = Population PK model of selexipag and ACT-333679 in PAH patients; type: in vivo, human; settings: for Vd/F: human, plasma, oral; for AUC over a dosing interval at steady state, higher in PAH patients than in healthy subjects: patient model vs healthy subject model
platelet aggregation = settings: clinically relevant concentrations, healthy subjects; cited from earlier work
human IP receptor = settings: human pulmonary arterial smooth muscle cells, cellular shape change; cited from earlier work
[2] = type: in vivo, human
Procedure, shortened: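 Oral b.i.d. dosing titrated in 200 μg steps to each patient's tolerated dose, max 1,600 μg b.i.d. Trough plasma samples at baseline and weeks 4–52, plus one week-16 window sample. Model-predicted steady-state AUC at the individual maintenance dose gave AUCcombined (1/38 parent + 37/38 metabolite); placebo exposure was set to 2.5 ng/mL. Lab values were averaged per subject over weeks 8–52, not imputed, and fitted by log-linear regression on log10 exposure and baseline.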

[3] = range 100–1,800 μg; cited from earlier work
[4] = cited from earlier work
[5] = PAH patients, population estimate
[6] = body weight 96 kg vs reference patient 70 kg
[7] = total bilirubin 5 μmol/L vs reference 10 μmol/L
[8] = total bilirubin 25 μmol/L vs reference 10 μmol/L

With `CC(C)N(CCCCOCC(=O)O)c1cnc(-c2ccccc2)c(-c2ccccc2)n1` [ACT‐333679] the “k43, transfer rate constant peripheral to central compartment ACT-333679” value [1, 5] was 0.18 h⁻¹, the “AUCss, covariate effect on exposure over a steady-state dosing interval” value (shortened to “AUCss … over a steady-state dosing interval”) [1, 6] was −10% and the Vd/F [1] was 4.65 L. The “AUCss … over a steady-state dosing interval” value ([1]; male vs female) was −13%, the “AUC over a dosing interval at steady state, higher in PAH patients than in healthy subjects” value [1] was 20% and the “Body weight on Vm/F, covariate effect” value ([1]; power coefficient, Vm=Vm,pop (bw/70)^coefficient) was 0.88. The “AUCss … over a steady-state dosing interval” value [1, 7] was −20%, the “AUCss … over a steady-state dosing interval” value [1, 8] was “+30%” and the “Effect on platelet aggregation” value (platelet aggregation) was “no effect”. The “Potency in activating the human IP receptor relative to selexipag” value (human IP receptor) was 37 fold.

In the case of `CC(C)N(CCCCOCC(=O)NS(C)(=O)=O)c1cnc(-c2ccccc2)c(-c2ccccc2)n1` [selexipag, Selexipag], the “Probability of a treatment-emergent AE of hemorrhage and gastrointestinal hemorrhage: relationship to exposure” value ([2]; AUCcombined at steady state) is reported as “no statistically significant relationship to exposure”, the “Total bilirubin, model-predicted” value ([2]; at the highest exposure, 12.03 μmol/L with placebo) is reported as 10.58 µmol/L and the “Hemoglobin, model-predicted” value ([2]; at the highest exposure, 138.84 G/L with placebo) is reported as 134.58 G/L. For the same molecule, the “Plasma NT pro-BNP, model-predicted” value ([2]; at the highest exposure, 667 with no exposure (placebo)) was 475 ng/mL, the “6-MWD at steady state, model-predicted” value ([2]; at the highest predicted steady-state exposure, reference patient, 369 m on placebo) was 392 m and the “Dose proportionality of PK” value [3] was “dose‐proportional”. The “k12, transfer rate constant central to peripheral compartment selexipag” value [1, 5] was 0.09 h⁻¹, the “k21, transfer rate constant peripheral to central compartment selexipag” value [1, 5] was 0.06 h⁻¹ and the “ka, absorption rate constant” value [1, 5] was 0.71 h⁻¹. The “kmet, metabolism rate constant selexipag to ACT-333679” value [1, 5] was 0.67 h⁻¹, the “CL/F, apparent selexipag clearance” value ([1]; PAH patients, population estimate, 70 kg, total bilirubin 10 μmol/L) was 19.10 L/h and the “AUCss … over a steady-state dosing interval” value ([1]; body weight 51 kg vs reference patient 70 kg) was “+30%”. For the same molecule, the “AUCss … over a steady-state dosing interval” value [1, 6] was −20%, the Vd/F [1] was 12.9 L and the “AUCss … over a steady-state dosing interval” value ([1]; male vs female) was “No change”. The “AUC over a dosing interval at steady state, higher in PAH patients than in healthy subjects” value [1] was 30%, the “Total bilirubin on CL/F, covariate effect” value ([1]; power coefficient, CL=CLpop (bilirubin/10)^coefficient, bilirubin at baseline) was −0.40 and the “Body weight on CL/F, covariate effect” value ([1]; power coefficient, CL=CLpop (bw/70)^coefficient) was 0.61. The “Body weight on Vp/F, covariate effect” value ([1]; power coefficient, Vp=Vp,pop (bw/70)^coefficient) was 1.2, the “AUCss … over a steady-state dosing interval” value [1, 7] was −20% and the “AUCss … over a steady-state dosing interval” value [1, 8] was “+30%”. For the same molecule, the “Effect on platelet aggregation” value (platelet aggregation) was “no effect”, the “Hazard ratio for a primary endpoint event (death or a complication associated with underlying PAH) vs placebo” value ([4]; 99% confidence interval 0.46–0.78, P < 0.001) was 0.6 and the “NT pro-BNP levels in the presence of selexipag” value [4] was “significantly lower”. The “6-MWD difference between placebo and selexipag” value ([4]; week 26, across doses) was 12 m.
